# 697 NFkB inh = inhibitors of the PMA/ionomycin-induced NF-kB reporter in 697 B cells | AID 435022 | inhibition, % at 4 µM | 697 B-cell NF-kB luciferase reporter, 16 h | 0.33% of 330,000 active; in the data active = inhibition above about 35%
# Gli-Sufu antag = Gli-Sufu pathway antagonism. Sufu-KO-LIGHT fibroblasts, Gli luciferase reporter luminescence. inhibition, % at 5 µM. 0.74% of 340,000 active;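 active = inhibition above about 55%, limit read from the data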;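 note: 0% = DMSO-treated cells and 100% = wells with medium but no cells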
# NR2E3 ag-1 = agonists of human nuclear receptor NR2E3; Q9Y5X4; GST-NR2E3/biotin-RetCOR TR-FRET, 1536-well; inhibition of corepressor binding, % at 4.78 µM; 0.12% of 320,000 active; AID 2300;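 active = percent inhibition above the cutoff of mean plus 3 SD of all tested compounds, set per screening campaign, cut at about 20% in these data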;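 note: 0% = DMSO wells and 100% = biotin wells as full block of FRET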
# Target sequence (Q9Y5X4 whole entry, looked up): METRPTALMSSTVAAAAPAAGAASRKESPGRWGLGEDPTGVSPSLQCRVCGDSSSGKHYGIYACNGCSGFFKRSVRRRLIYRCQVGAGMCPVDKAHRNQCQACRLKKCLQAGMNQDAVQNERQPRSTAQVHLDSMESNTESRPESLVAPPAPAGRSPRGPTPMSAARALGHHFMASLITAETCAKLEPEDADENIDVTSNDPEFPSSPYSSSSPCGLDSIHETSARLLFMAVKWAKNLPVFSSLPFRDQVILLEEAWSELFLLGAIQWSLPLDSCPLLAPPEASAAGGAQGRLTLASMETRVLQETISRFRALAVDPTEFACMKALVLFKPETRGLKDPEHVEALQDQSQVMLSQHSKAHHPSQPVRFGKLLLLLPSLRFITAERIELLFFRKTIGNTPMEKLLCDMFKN
#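 Material: NR2E3–RetCOR corepressor complex / Amount: 1.35 nM GST-NR2E3 / Medium: Tris pH 7.5 / Compound: single nominal compound dose of 4.8 µM / Incubation: 5 h at 4 °C / Technique: TR-FRET, Eu(K)-anti-GST donor, streptavidin-D2 acceptor, ex 340, em 617/671 nm / Read-out basis: percent loss of FRET ratio relative to control wells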
# NR2E3 ag-2 = agonists of human NR2E3 nuclear receptor | Q9Y5X4 | CHO-S Gal4-NCOR/VP16-NR2E3 two-hybrid, luciferase | inhibition of corepressor binding, % at 3.98 µM | 0.35% of 360,000 active | AID 602229;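 active = inhibition above the mean of all tested compounds plus 3 SD, cut at about 70% in these data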;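 note: 0% = DMSO with NR2E3 transfected cells and 100% = cells lacking NR2E3 construct; higher means lower luciferase signal from less NR2E3 corepressor binding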
# Jurkat NFkB inh = lowers PMA/ionomycin-induced NF-kB signal in Jurkat cells | PMA/ionomycin-induced NF-kB luciferase reporter, luminescence | inhibition, % at 4 µM | 0.53% of 330,000 active | AID 435003; in the data active = inhibition above about 50%
# GalR3 antagonist = human GalR3 antagonism; AID 651719; HEK293 GalR3-CNG cAMP membrane potential fluorescence; galR3 body fused to GalR1 C-terminus; 0.44% of 360,000 active; O60755; inhibition, % at 3 µM;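 active = inhibition above the screen-wide average plus 3 SD, cut at about 13% in these data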;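 note: forskolin and galanin both at EC90 stimulate the cells; cAMP rise reported by CNG channel membrane potential dye signal; 0% = forskolin plus galanin with DMSO and 100% = forskolin alone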
# Target sequence (O60755 1-299 limits assumed): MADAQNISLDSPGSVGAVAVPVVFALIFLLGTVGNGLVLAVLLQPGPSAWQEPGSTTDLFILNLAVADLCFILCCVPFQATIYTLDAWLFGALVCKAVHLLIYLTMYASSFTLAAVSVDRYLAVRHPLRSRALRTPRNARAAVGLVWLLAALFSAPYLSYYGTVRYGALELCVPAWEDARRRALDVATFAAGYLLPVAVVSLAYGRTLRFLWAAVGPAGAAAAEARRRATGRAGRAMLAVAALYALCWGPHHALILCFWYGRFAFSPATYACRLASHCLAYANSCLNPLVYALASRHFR
# 697 NFkB conf = inhibitors of the PMA/ionomycin-induced NF-kB reporter in 697 B cells, retest; shares compounds with 697 NFkB inh; 697 B-cell NF-kB luciferase, 16 h; inhibition, % at 4 µM; 35% of 2,000 active; AID 449746; in the data active = inhibition mostly above about 28%, no sharp cut-off; inactive = mostly below about 22%
# * = called active by the depositor; i = inactive; · = no result given. Most compounds without a hit are left out; they make up all but 1.8% or so of the library.
SMILES,697 NFkB inh,Gli-Sufu antag,NR2E3 ag-1,NR2E3 ag-2,Jurkat NFkB inh,GalR3 antagonist,697 NFkB conf
Cc1nc(Nc2ccc(C(=O)O)cc2)sc1-c1ccccc1,-284.4,-60.2,3.7,-116.2,-35.7,-0.7,-401.2
Cc1nnc2ccc(-c3cccc(NS(=O)(=O)c4ccccc4[N+](=O)[O-])c3)nn12,40.1*,14.3,-0.5,-0.3,-9.2,1.2,27.5
CCOc1ccc(C(C)=O)cc1Cn1nc(C(=O)O)c2ccccc2c1=O,35.1*,0.0,0.7,-26.9,4.4,4.5,6.6
Cc1cc(C)cc(NC(=O)Nc2ccc(-n3ccc(C(F)(F)F)n3)cc2)c1,-0.9,-2.1,-3.1,0.1,-25.9,-8.2,·
O=C(Nc1nc2c(s1)CCCC2)c1cccs1,-251.9,-84.4,-3.2,-161.2,-134.3,-5.9,-264.1
COc1ccc(-c2noc(N3CCC(C(=O)Nc4ccccc4Cl)CC3)n2)cc1,39.1*,4.8,1.6,-38.2,19.7,·,19.4
CC(C)Cn1c([N+](=O)[O-])nc2c1c(=O)[nH]c(=O)n2C,36.5*,6.1,-6.0,-13.3,16.9,-6.3,30.0*
CCOC(=O)C1=C[C@@H](C(C)(C)C)N(S(=O)(=O)c2ccc([N+](=O)[O-])cc2)[C@H]1c1ccccc1Cl,·,·,·,·,·,-6.6,·
COc1ccc(NC(=O)C2CCN(S(=O)(=O)c3ccc4c(c3)NC(=O)C(C)S4)CC2)cc1 (configuration not stated),-16.2,-8.9,-0.3,4.1,-2.9,0.9,·
Clc1ccc(-c2nc3nc4ccccc4nc3n2Cc2ccco2)cc1,-417.8,-3.0,1.1,-135.7,-103.3,0.1,-368.2
Cc1cccc(-c2nc(CSc3nc4c(c(=O)[nH]3)CCC4)c(C)o2)c1,38.9*,-3.0,0.3,2.4,23.9,3.1,20.7
COCCNC(=O)/C(C#N)=C/c1ccc(-c2ccc(OC)cc2[N+](=O)[O-])o1,35.4*,-0.8,-3.0,-15.8,1.4,2.0,18.8
COC(=O)[C@]12C[C@H](CC(=O)N3CCC(c4ccccc4)CC3)C(=O)N(CCc3ccc(OC)c(OC)c3)C1=C[C@H](C(C)(C)C)O[C@@H]2C,·,·,·,·,·,-7.2,·
c1ccc2c(c1)CCN(c1nc3cc4c(cc3s1)OCCO4)C2,-381.7,18.5,-3.8,35.1,-43.9,-0.7,-358.5
Cc1cc(Br)c2nc(-c3ccc(Cl)cc3)c(Cc3cccc(Cl)c3)n2c1,·,·,·,·,·,-4.0,·
COc1ccc2[nH]c3c(N4CCN(Cc5ccc6c(c5)OCO6)CC4)ncnc3c2c1,7.8,-2.9,1.6,36.0,20.4,-6.6,·
Nc1ccc2nc(-c3ccccc3)sc2c1,-344.2,-112.3,-0.1,-117.5,-113.3,-5.2,-179.3
CCCN1C(=O)c2ccc(C(=O)NC3=NCCS3)cc2C1=O,0.4,6.7,0.8,-11.5,2.7,-2.5,·
Clc1ccc(/C=C/c2nc3ccccc3[nH]2)c(Cl)c1,-487.7,-181.6,-2.1,-127.8,-146.1,-4.2,i
Cn1ncc2c(Nc3ccc(-c4ccccc4)cc3)ncnc21,-435.6,-50.7,3.6,-61.7,-110.2,-5.1,-450.1
O=C(Nc1cccc2ccccc12)OC[C@@H]1CSCCS(=O)(=O)N1,·,·,·,·,·,-4.0,·
O=C(Nc1ccc2oc(-c3ccccc3Cl)nc2c1)c1ncn[nH]1,-288.5,-88.7,1.8,-123.0,-100.7,-1.3,-194.3
COc1ccc(N2CCN(C(=O)CC(C)S(=O)(=O)c3ccc4c(c3)NC(=O)CO4)CC2)cc1 (configuration not stated),-7.8,-18.5,2.0,15.2,-6.0,2.8,·
C=C(C)[C@@H]1CCC2(C(=O)O)CC[C@]3(C)[C@H](CC[C@@H]4[C@@]5(C)CCC(=O)C(C)(C)[C@@H]5CC[C@]43C)[C@@H]12 (some centres not stated),79.8*,-11.8,-2.5,-1.3,2.7,-2.7,60.5*
CC(=O)Nc1ccc2[nH]c(C)c(CC=C(Cl)Cl)c(=O)c2c1,42.1*,2.7,4.8,-14.4,-2.9,-3.1,15.3
SMILES,697 NFkB inh,Gli-Sufu antag,NR2E3 ag-1,NR2E3 ag-2,Jurkat NFkB inh,GalR3 antagonist,697 NFkB conf
COC(=O)c1c(-c2ccccc2)csc1NC(=O)c1c(-c2ccccc2)noc1C,i,5.7,-1.5,-13.9,-43.7,3.2,i
CCN(CC)C(=O)C1=C(C)N(Cc2ccccc2)C(=O)C(CC(=O)NCCN2CCOCC2)C1 (configuration not stated),·,·,·,-28.2,·,-7.1,·
COCCNc1nnc(SC(C)C(=O)Nc2ccc(-c3nc4ccc(C)cc4s3)cc2)s1 (configuration not stated),-294.2,-63.3,-2.3,-110.6,-124.7,-3.0,-281.9
COc1cccc(N2CCN(C(=O)c3ccc(CS(=O)Cc4ccc(C)cc4)o3)CC2)c1 (configuration not stated),-16.3,-8.6,-0.5,-11.0,-5.2,-6.7,·
CCCN1C(=O)c2ccc(C(=O)Nc3ccc4c(c3)OCO4)cc2C1=O,36.0*,-11.8,2.2,-26.2,4.3,-1.5,-2.3
CCCN(CC(=O)Nc1ccccc1C)C(=O)CSc1ccccc1C,7.4,5.9,1.5,1.9,-2.6,-9.5,·
COc1ccccc1N1CCN(C(=O)c2cn(Cc3ccccc3)nc2-c2cccnc2)CC1,-16.8,11.8,-1.1,-12.0,-4.9,2.2,·
CCOCCCNc1nc2c(C)cccn2c(=O)c1/C=C1\SC(=S)N(CC(C)C)C1=O,21.2,-0.9,-1.9,6.5,0.5,-1.4,·
O=C(NCc1ccccc1)C1CCN(S(=O)(=O)N2CCOCC2)CC1,40.8*,2.8,1.6,-17.0,-4.7,-4.4,-3.6
COc1ccc(F)cc1CSc1nnnn1-c1ccc(O)cc1,-11.1,-16.0,-1.9,15.4,15.4,-8.9,·
O=C(C[n+]1ccccc1)N/N=C/c1ccc(C(=O)O)cc1,4.4,6.6,-2.6,4.2,-7.0,-5.0,·
Cc1ccc(/C=C2/Sc3ccccc3N(CC(=O)NCC3CCCO3)C2=O)cc1 (configuration not stated),-17.5,-7.2,-0.8,-2.3,-10.9,·,·
CCc1cccc(-n2c(C)cc(O)cc2=O)c1,·,·,·,·,·,-5.8,·
CCCS(=O)(=O)Nc1cccc(-c2ccc3nnc(C)n3n2)c1,38.9*,17.0,5.6,4.7,9.3,-3.0,38.5*
O=C(N=Nc1c(O)[nH]c2c(Cl)cc(Cl)cc12)c1ccccc1O,·,·,·,·,·,-8.1,·
COc1cccc(NC(=O)N2CCC(C(=O)Nc3ccc(C)cc3C)CC2)c1,35.1*,5.5,-0.7,39.6,1.9,-6.1,12.8
c1ccc(-c2nc3cc4ccccc4cc3[nH]2)nc1,-272.0,-122.0,-2.7,-63.7,-58.6,-2.8,-315.2
O=C(NCCCN1CCOCC1)C(=O)N/N=C/c1cccc2ccccc12,40.1*,3.5,3.4,-14.4,-6.5,-2.7,38.5*
